{"source": "paper PMC7449315", "about": "(Journal for Immunotherapy of Cancer, 2020)", "assay": "phase I trial: safety and tolerability", "assay_type": "in vivo, human", "summary_of_the_method": "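Fifteen patients were dosed orally twice daily (three per cohort, 100–800 mg). AEs, DLTs, physical exams, vital signs, ECGs and laboratory chemistry, hematology and coagulation were recorded from first dose to end of treatment. AEs were graded by the investigator using NCI CTCAE v4.03. DLTs were assessed in cycle 1 (days 1–28): grade ≥3 or immune-related non-hematologic events, and grade ≥4 hematologic events.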", "data": [{"smiles": "NS(=O)(=O)[C@H]1CC[C@](F)(CC[C@H]2c3ccccc3-c3cncn32)CC1", "note": "[M4112]", "values": [{"measurement": "Abdominal distension", "setting": "100 mg two times per day (n=3)", "value": "0 (0.0) n (%)"}, {"measurement": "Abdominal pain", "setting": "100 mg two times per day (n=3)", "value": "0 (0.0) n (%)"}, {"measurement": "Alanine aminotransferase increased", "setting": "100 mg two times per day (n=3)", "value": "0 (0.0) n (%)"}, {"measurement": "Amylase increased", "setting": "100 mg two times per day (n=3)", "value": "0 (0.0) n (%)"}, {"measurement": "Anemia of malignant disease", "setting": "100 mg two times per day (n=3)", "value": "0 (0.0) n (%)"}, {"measurement": "Any AE", "setting": "100 mg two times per day (n=3)", "value": "3 (100) n (%)"}, {"measurement": "Any SAE", "setting": "100 mg two times per day (n=3)", "value": "0 n (%)"}, {"measurement": "Aspartate aminotransferase increased", "setting": "100 mg two times per day (n=3)", "value": "0 (0.0) n (%)"}, {"measurement": "Blood alkaline phosphatase increased", "setting": "100 mg two times per day (n=3)", "value": "0 (0.0) n (%)"}, {"measurement": "Blood creatine phosphokinase increased", "setting": "100 mg two times per day (n=3)", "value": "0 (0.0) n (%)"}, {"measurement": "Blood creatinine increased", "setting": "100 mg two times per day (n=3)", "value": "0 (0.0) n (%)"}, {"measurement": "Cough", "setting": "100 mg two times per day (n=3)", "value": "1 (33.3) n (%)"}, {"measurement": "Decreased appetite", "setting": "100 mg two times per day (n=3)", "value": "1 (33.3) n (%)"}, {"measurement": "Dehydration", "setting": "100 mg two times per day (n=3)", "value": "0 (0.0) n (%)"}, {"measurement": "Diarrhea", "setting": "100 mg two times per day (n=3)", "value": "0 (0.0) n (%)"}, {"measurement": "Dyspepsia", "setting": "100 mg two times per day (n=3)", "value": "2 (66.7) n (%)"}, {"measurement": "Dysphagia", "setting": "100 mg two times per day (n=3)", "value": "1 (33.3) n (%)"}, {"measurement": "Fatigue", "setting": "100 mg two times per day (n=3)", "value": "2 (66.7) n (%)"}, {"measurement": "Fever", "setting": "100 mg two times per day (n=3)", "value": "0 (0.0) n (%)"}, {"measurement": "Gamma-glutamyl transferase increased", "setting": "100 mg two times per day (n=3)", "value": "0 (0.0) n (%)"}, {"measurement": "Hypercalcemia", "setting": "100 mg two times per day (n=3)", "value": "0 (0.0) n (%)"}, {"measurement": "Lipase increased", "setting": "100 mg two times per day (n=3)", "value": "0 (0.0) n (%)"}, {"measurement": "Lymphocyte count decreased", "setting": "100 mg two times per day (n=3)", "value": "0 (0.0) n (%)"}, {"measurement": "Maculopapular rash", "setting": "100 mg two times per day (n=3)", "value": "1 (33.3) n (%)"}, {"measurement": "Nausea", "setting": "100 mg two times per day (n=3)", "value": "1 (33.3) n (%)"}, {"measurement": "Palmar-plantar erythrodysesthesia syndrome", "setting": "100 mg two times per day (n=3)", "value": "1 (33.3) n (%)"}, {"measurement": "Platelet count decreased", "setting": "100 mg two times per day (n=3)", "value": "0 (0.0) n (%)"}, {"measurement": "Tumor pain", "setting": "100 mg two times per day (n=3)", "value": "0 (0.0) n (%)"}, {"measurement": "Vomiting", "setting": "100 mg two times per day (n=3)", "value": "2 (66.7) n (%)"}, {"measurement": "Abdominal distension", "setting": "200 mg two times per day (n=3)", "value": "0 (0.0) n (%)"}, {"measurement": "Abdominal pain", "setting": "200 mg two times per day (n=3)", "value": "0 (0.0) n (%)"}, {"measurement": "Alanine aminotransferase increased", "setting": "200 mg two times per day (n=3)", "value": "0 (0.0) n (%)"}, {"measurement": "Amylase increased", "setting": "200 mg two times per day (n=3)", "value": "0 (0.0) n (%)"}, {"measurement": "Anemia of malignant disease", "setting": "200 mg two times per day (n=3)", "value": "0 (0.0) n (%)"}, {"measurement": "Any AE", "setting": "200 mg two times per day (n=3)", "value": "3 (100) n (%)"}, {"measurement": "Any SAE", "setting": "200 mg two times per day (n=3)", "value": "0 n (%)"}, {"measurement": "Aspartate aminotransferase increased", "setting": "200 mg two times per day (n=3)", "value": "0 (0.0) n (%)"}, {"measurement": "Blood alkaline phosphatase increased", "setting": "200 mg two times per day (n=3)", "value": "0 (0.0) n (%)"}, {"measurement": "Blood creatine phosphokinase increased", "setting": "200 mg two times per day (n=3)", "value": "1 (33.3) n (%)"}, {"measurement": "Blood creatinine increased", "setting": "200 mg two times per day (n=3)", "value": "0 (0.0) n (%)"}, {"measurement": "Cough", "setting": "200 mg two times per day (n=3)", "value": "1 (33.3) n (%)"}, {"measurement": "Decreased appetite", "setting": "200 mg two times per day (n=3)", "value": "0 (0.0) n (%)"}, {"measurement": "Dehydration", "setting": "200 mg two times per day (n=3)", "value": "1 (33.3) n (%)"}, {"measurement": "Diarrhea", "setting": "200 mg two times per day (n=3)", "value": "1 (33.3) n (%)"}, {"measurement": "Dyspepsia", "setting": "200 mg two times per day (n=3)", "value": "0 (0.0) n (%)"}, {"measurement": "Dysphagia", "setting": "200 mg two times per day (n=3)", "value": "0 (0.0) n (%)"}, {"measurement": "Fatigue", "setting": "200 mg two times per day (n=3)", "value": "0 (0.0) n (%)"}, {"measurement": "Fever", "setting": "200 mg two times per day (n=3)", "value": "1 (33.3) n (%)"}, {"measurement": "Gamma-glutamyl transferase increased", "setting": "200 mg two times per day (n=3)", "value": "0 (0.0) n (%)"}, {"measurement": "Hypercalcemia", "setting": "200 mg two times per day (n=3)", "value": "1 (33.3) n (%)"}, {"measurement": "Lipase increased", "setting": "200 mg two times per day (n=3)", "value": "1 (33.3) n (%)"}, {"measurement": "Lymphocyte count decreased", "setting": "200 mg two times per day (n=3)", "value": "1 (33.3) n (%)"}, {"measurement": "Maculopapular rash", "setting": "200 mg two times per day (n=3)", "value": "0 (0.0) n (%)"}, {"measurement": "Nausea", "setting": "200 mg two times per day (n=3)", "value": "1 (33.3) n (%)"}, {"measurement": "Palmar-plantar erythrodysesthesia syndrome", "setting": "200 mg two times per day (n=3)", "value": "0 (0.0) n (%)"}, {"measurement": "Platelet count decreased", "setting": "200 mg two times per day (n=3)", "value": "1 (33.3) n (%)"}, {"measurement": "Tumor pain", "setting": "200 mg two times per day (n=3)", "value": "0 (0.0) n (%)"}, {"measurement": "Vomiting", "setting": "200 mg two times per day (n=3)", "value": "1 (33.3) n (%)"}, {"measurement": "Abdominal distension", "setting": "400 mg two times per day (n=3)", "value": "1 (33.3) n (%)"}, {"measurement": "Abdominal pain", "setting": "400 mg two times per day (n=3)", "value": "1 (33.3) n (%)"}, {"measurement": "Alanine aminotransferase increased", "setting": "400 mg two times per day (n=3)", "value": "1 (33.3) n (%)"}, {"measurement": "Amylase increased", "setting": "400 mg two times per day (n=3)", "value": "1 (33.3) n (%)"}, {"measurement": "Anemia of malignant disease", "setting": "400 mg two times per day (n=3)", "value": "1 (33.3) n (%)"}, {"measurement": "Any AE", "setting": "400 mg two times per day (n=3)", "value": "3 (100) n (%)"}, {"measurement": "Any SAE", "setting": "400 mg two times per day (n=3)", "value": "1 (33.3) n (%)"}, {"measurement": "Aspartate aminotransferase increased", "setting": "400 mg two times per day (n=3)", "value": "0 (0.0) n (%)"}, {"measurement": "Blood alkaline phosphatase increased", "setting": "400 mg two times per day (n=3)", "value": "0 (0.0) n (%)"}, {"measurement": "Blood creatine phosphokinase increased", "setting": "400 mg two times per day (n=3)", "value": "1 (33.3) n (%)"}, {"measurement": "Blood creatinine increased", "setting": "400 mg two times per day (n=3)", "value": "1 (33.3) n (%)"}, {"measurement": "Cough", "setting": "400 mg two times per day (n=3)", "value": "1 (33.3) n (%)"}, {"measurement": "Decreased appetite", "setting": "400 mg two times per day (n=3)", "value": "1 (33.3) n (%)"}, {"measurement": "Dehydration", "setting": "400 mg two times per day (n=3)", "value": "0 (0.0) n (%)"}, {"measurement": "Diarrhea", "setting": "400 mg two times per day (n=3)", "value": "0 (0.0) n (%)"}, {"measurement": "Dyspepsia", "setting": "400 mg two times per day (n=3)", "value": "0 (0.0) n (%)"}, {"measurement": "Dysphagia", "setting": "400 mg two times per day (n=3)", "value": "1 (33.3) n (%)"}, {"measurement": "Fatigue", "setting": "400 mg two times per day (n=3)", "value": "1 (33.3) n (%)"}, {"measurement": "Fever", "setting": "400 mg two times per day (n=3)", "value": "0 (0.0) n (%)"}, {"measurement": "Gamma-glutamyl transferase increased", "setting": "400 mg two times per day (n=3)", "value": "0 (0.0) n (%)"}, {"measurement": "Hypercalcemia", "setting": "400 mg two times per day (n=3)", "value": "1 (33.3) n (%)"}, {"measurement": "Lipase increased", "setting": "400 mg two times per day (n=3)", "value": "0 (0.0) n (%)"}, {"measurement": "Lymphocyte count decreased", "setting": "400 mg two times per day (n=3)", "value": "0 (0.0) n (%)"}, {"measurement": "Maculopapular rash", "setting": "400 mg two times per day (n=3)", "value": "1 (33.3) n (%)"}, {"measurement": "Nausea", "setting": "400 mg two times per day (n=3)", "value": "0 (0.0) n (%)"}, {"measurement": "Palmar-plantar erythrodysesthesia syndrome", "setting": "400 mg two times per day (n=3)", "value": "1 (33.3) n (%)"}, {"measurement": "Platelet count decreased", "setting": "400 mg two times per day (n=3)", "value": "0 (0.0) n (%)"}, {"measurement": "Tumor pain", "setting": "400 mg two times per day (n=3)", "value": "1 (33.3) n (%)"}, {"measurement": "Vomiting", "setting": "400 mg two times per day (n=3)", "value": "0 (0.0) n (%)"}, {"measurement": "dose reductions due to AEs (one grade 3 diarrhea and one grade 3 rash after the DLT period)", "setting": "600 mg two times per day", "value": "Two patients"}, {"measurement": "Abdominal distension", "setting": "600 mg two times per day (n=3)", "value": "1 (33.3) n (%)"}, {"measurement": "Abdominal pain", "setting": "600 mg two times per day (n=3)", "value": "1 (33.3) n (%)"}, {"measurement": "Alanine aminotransferase increased", "setting": "600 mg two times per day (n=3)", "value": "0 (0.0) n (%)"}, {"measurement": "Amylase increased", "setting": "600 mg two times per day (n=3)", "value": "1 (33.3) n (%)"}, {"measurement": "Anemia of malignant disease", "setting": "600 mg two times per day (n=3)", "value": "1 (33.3) n (%)"}, {"measurement": "Any AE", "setting": "600 mg two times per day (n=3)", "value": "3 (100) n (%)"}, {"measurement": "Any SAE", "setting": "600 mg two times per day (n=3)", "value": "1 (33.3) n (%)"}]}]}
